In ChEMBL document CHEMBL6083196, “Synthesis and cytotoxic activity of madecassic acid-silybin conjugate compounds in liver cancer cells” (2024):

How the values were obtained:
[1] = test system: HepG2; test: Cytotoxicity against human HepG2 cells incubated for 96 hrs by MTT assay; format: functional
Procedure, shortened: (§1)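 Cells grown in DMEM with 10% FBS and 1% antibiotic at 37 °C, 5% CO2. Trypsinised, seeded at 3 × 10^4 cells per mL, treated over an eight-point titration for 96 h. MTT (0.5 mg mL−1) added for 4 h at 37 °C, formazan dissolved in DMSO, absorbance read at 570 nm. GI50 is the concentration halving the MTT signal versus untreated control. Ellipticine served as reference; n ≥ 3 repeats.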

[2] = test system: Hep 3B2; test: Cytotoxicity against human Hep3B cells incubated for 96 hrs by MTT assay; format: functional; procedure, shortened: as §1
[3] = test system: Huh-7; test: Cytotoxicity against human Huh-7 cells incubated for 96 hrs by MTT assay; format: functional; procedure, shortened: as §1
[4] = Cytotoxicity against human Huh-7R cells incubated for 96 hrs by MTT assay; format: functional; procedure, shortened: as §1
[5] = test system: HepG2; test: Induction of apoptosis in human HepG2 cells assessed as viable cells at GI50 incubated for 24 hrs by Annexin V-FITC/PI staining based flow cytometry (reference value: 88.62 %); format: functional
[6] = test system: HepG2; test: Induction of apoptosis in human HepG2 cells assessed as early apoptotic cells at GI50 incubated for 24 hrs by Annexin V-FITC/PI staining based flow cytometry (reference value: 2.98 %); format: functional
[7] = test system: HepG2; test: Induction of apoptosis in human HepG2 cells assessed as late apoptotic cells at GI50 incubated for 24 hrs by Annexin V-FITC/PI staining based flow cytometry (reference value: 3.06 %); format: functional
[8] = test system: HepG2; test: Induction of apoptosis in human HepG2 cells assessed as necrotic cells at GI50 incubated for 24 hrs by Annexin V-FITC/PI staining based flow cytometry (reference value: 5.34 %); format: functional
[9] = test system: HepG2; test: Induction of apoptosis in human HepG2 cells assessed as viable cells at 3 times GI50 incubated for 24 hrs by Annexin V-FITC/PI staining based flow cytometry (reference value: 88.62 %); format: functional
[10] = test system: HepG2; test: Induction of apoptosis in human HepG2 cells assessed as early apoptotic cells at 3 times GI50 incubated for 24 hrs by Annexin V-FITC/PI staining based flow cytometry (reference value: 2.98 %); format: functional
[11] = test system: HepG2; test: Induction of apoptosis in human HepG2 cells assessed as late apoptotic cells at 3 times GI50 incubated for 24 hrs by Annexin V-FITC/PI staining based flow cytometry (reference value: 3.06 %); format: functional
[12] = test system: HepG2; test: Induction of apoptosis in human HepG2 cells assessed as necrotic cells at 3 times GI50 incubated for 24 hrs by Annexin V-FITC/PI staining based flow cytometry (reference value: 5.34 %); format: functional
[13] = test system: HepG2; test: Induction of apoptosis in human HepG2 cells assessed as fold change in caspase-3 level at 0.3 times GI50 incubated for 1 hr by colorimetric assay relative to control; format: functional
Procedure, shortened: (§2)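 Lysates taken from HepG2 cells 1, 6 or 24 h after treatment at 0.3×, 1× or 3× GI50. Lysis on ice for 10 min, then 10 000 × g spin; protein measured by Bradford. 80 μg protein incubated with DTT and DEVD-pNA substrate for 1 h at 37 °C, in triplicate; absorbance read at 405 nm. Result expressed as fold change versus untreated cells. Camptothecin 0.5 μM as control; mean and SE reported.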

[14] = test system: HepG2; test: Induction of apoptosis in human HepG2 cells assessed as fold change in caspase-3 level at 0.3 times GI50 incubated for 6 hrs by colorimetric assay relative to control; format: functional; procedure, shortened: as §2
[15] = test system: HepG2; test: Induction of apoptosis in human HepG2 cells assessed as fold change in caspase-3 level at 0.3 times GI50 incubated for 24 hrs by colorimetric assay relative to control; format: functional; procedure, shortened: as §2
[16] = test system: HepG2; test: Induction of apoptosis in human HepG2 cells assessed as fold change in caspase-3 level at GI50 incubated for 1 hr by colorimetric assay relative to control; format: functional; procedure, shortened: as §2
[17] = test system: HepG2; test: Induction of apoptosis in human HepG2 cells assessed as fold change in caspase-3 level at GI50 incubated for 6 hrs by colorimetric assay relative to control; format: functional; procedure, shortened: as §2
[18] = test system: HepG2; test: Induction of apoptosis in human HepG2 cells assessed as fold change in caspase-3 level at GI50 incubated for 24 hrs by colorimetric assay relative to control; format: functional; procedure, shortened: as §2
[19] = test system: HepG2; test: Induction of apoptosis in human HepG2 cells assessed as fold change in caspase-3 level at 3 times GI50 incubated for 1 hr by colorimetric assay relative to control; format: functional; procedure, shortened: as §2
[20] = test system: HepG2; test: Induction of apoptosis in human HepG2 cells assessed as fold change in caspase-3 level at 3 times GI50 incubated for 6 hrs by colorimetric assay relative to control; format: functional; procedure, shortened: as §2
[21] = test system: HepG2; test: Induction of apoptosis in human HepG2 cells assessed as fold change in caspase-3 level at 3 times GI50 incubated for 24 hrs by colorimetric assay relative to control; format: functional; procedure, shortened: as §2
[22] = test system: HepG2; test: Induction of cell cycle arrest in human HepG2 cells assessed as accumulation at G0/G1 phase at IC50 incubated for 24 hrs by PI staining based flow cytometry (reference value: 24.63 %); format: functional
[23] = test system: HepG2; test: Induction of cell cycle arrest in human HepG2 cells assessed as accumulation at S phase at IC50 incubated for 24 hrs by PI staining based flow cytometry (reference value: 46.83 %); format: functional
[24] = test system: HepG2; test: Induction of cell cycle arrest in human HepG2 cells assessed as accumulation at G2/M phase at IC50 incubated for 24 hrs by PI staining based flow cytometry (reference value: 27.69 %); format: functional
[25] = test system: HepG2; test: Induction of cell cycle arrest in human HepG2 cells assessed as accumulation at G0/G1 phase at 3 times IC50 incubated for 24 hrs by PI staining based flow cytometry (reference value: 24.63 %); format: functional
[26] = test system: HepG2; test: Induction of cell cycle arrest in human HepG2 cells assessed as accumulation at S phase at 3 times IC50 incubated for 24 hrs by PI staining based flow cytometry (reference value: 46.83 %); format: functional
[27] = test system: HepG2; test: Induction of cell cycle arrest in human HepG2 cells assessed as accumulation at G2/M phase at 3 times IC50 incubated for 24 hrs by PI staining based flow cytometry (reference value: 27.69 %); format: functional
[28] = test system: HepG2; test: Induction of apoptosis in human HepG2 cells assessed as necrotic cells incubated for 24 hrs by Annexin V-FITC/PI staining based flow cytometry (reference value: 5.34 %); format: functional
[29] = test system: HepG2; test: Induction of apoptosis in human HepG2 cells assessed as late apoptotic cells incubated for 24 hrs by Annexin V-FITC/PI staining based flow cytometry (reference value: 3.06 %); format: functional
[30] = test system: HepG2; test: Induction of apoptosis in human HepG2 cells assessed as early apoptotic cells incubated for 24 hrs by Annexin V-FITC/PI staining based flow cytometry (reference value: 2.98 %); format: functional
[31] = test system: HepG2; test: Induction of apoptosis in human HepG2 cells assessed as viable cells incubated for 24 hrs by Annexin V-FITC/PI staining based flow cytometry (reference value: 88.62 %); format: functional
[32] = test system: HepG2; test: Induction of apoptosis in human HepG2 cells assessed as fold change in caspase-3 level at 0.5 uM incubated for 1 hr by colorimetric assay relative to control
[33] = test system: HepG2; test: Induction of apoptosis in human HepG2 cells assessed as fold change in caspase-3 level at 0.5 uM incubated for 6 hrs by colorimetric assay relative to control
[34] = test system: HepG2; test: Induction of apoptosis in human HepG2 cells assessed as fold change in caspase-3 level at 0.5 uM incubated for 24 hrs by colorimetric assay relative to control

Row | SMILES | GI50 [1] [µM] | GI50 [2] [µM] | GI50 [3] [µM] | GI50 [4] [µM] | Activity [5] [%] | Activity [6] [%] | Activity [7] [%] | Activity [8] [%] | Activity [9] [%] | Activity [10] [%] | Activity [11] [%] | Activity [12] [%] | fold change (FC) [13] | fold change (FC) [14] | fold change (FC) [15] | fold change (FC) [16] | fold change (FC) [17] | fold change (FC) [18] | fold change (FC) [19] | fold change (FC) [20] | other results
1 | COc1cc([C@H]2Oc3cc([C@H]4Oc5cc(O)cc(O)c5C(=O)[C@@H]4OC(=O)CNC(=O)[C@]45CC[C@@H](C)[C@H](C)[C@H]4C4=CC[C@@H]6[C@@]7(C)C[C@@H](OC(C)=O)[C@H](OC(C)=O)[C@@](C)(COC(C)=O)[C@@H]7[C@H](O)C[C@@]6(C)[C@]4(C)CC5)ccc3O[C@@H]2CO)ccc1O | 32.5 | 9.61 | 13.8 | 14.2 | 71.11 | 10.65 | 4.92 | 13.32 | 84 | 1.28 | 0.91 | 13.81 | 0.59 | 0.76 | 1.62 | 0.76 | 1.09 | 1.86 | 1.69 | 1.27 | fold change (FC) [21]: 1.37; Activity [22]: 26.72%; Activity [23]: 61.09%; Activity [24]: 9.78%; Activity [25]: 27.07%; Activity [26]: 60.41%; Activity [27]: 11.8%
2 | CC[C@@]1(O)C(=O)OCc2c1cc1n(c2=O)Cc2cc3ccccc3nc2-1 [CAMPTOTHECIN] |  |  |  |  |  |  |  |  |  |  |  |  |  |  |  |  |  |  |  |  | Activity [28]: 3.85%; Activity [29]: 2.3%; Activity [30]: 14.78%; Activity [31]: 79.08%; fold change (FC) [32]: 1.94; fold change (FC) [33]: 2.21; fold change (FC) [34]: 2.19
3 | C[C@H]1[C@H](C)CC[C@]2(C(=O)O)CC[C@]3(C)C(=CC[C@@H]4[C@@]5(C)C[C@@H](O)[C@H](O)[C@@](C)(CO)[C@@H]5[C@H](O)C[C@]43C)[C@H]12 [MADECASSIC ACID] | 161 | 178 | 198 | 215 | 80.48 | 9 | 4.29 | 6.23 | 72.03 | 13.37 | 6.16 | 8.44 | 0.74 | 0.81 | 0.99 | 0.94 | 1.16 | 0.68 | 0.97 | 1.71 | fold change (FC) [21]: 0.54; Activity [22]: 19.29%; Activity [23]: 58.52%; Activity [24]: 21.51%; Activity [25]: 54.22%; Activity [26]: 24.25%; Activity [27]: 20.71%
